Hits are enriched below; roughly 0.72% of the tested compounds scored in any of these assays.
mIAP block = mouse IAP inhibition; purified mouse IAP, CDP-Star luminescence, 30 min; inhibition, % at 10 µM; 330,000 compounds, 0.2% hits;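 active means inhibition of at least 40% at 10 µM in the primary screen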;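 further: plate controls were DMSO with enzyme for no effect and no enzyme wells for full effect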
bIAP inh = intestinal alkaline phosphatase (bovine) inhibition. purified bovine IAP, CDP-star luminescence, 30 min. 190,000 tested, under 10 active. inhibition, % at 20 µM;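 active means over 50% inhibition of intestinal alkaline phosphatase at 20 µM in the single-dose screen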
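Incubation: 30 min reaction at room temperature / Material: purified bovine intestinal alkaline phosphatase (IAP) enzyme / Input: enzyme at 1/65,000,000 dilution / Dosing: 20 µM single dose / Signal: CDP-star luminescence signal / Reagent: CDP-star chemiluminescent phosphatase substrate, 30 µM final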
bIAP act = intestinal alkaline phosphatase (bovine) activation | purified bovine IAP, CDP-star luminescence, 30 min; hits give high values; fold of DMSO-control signal, blank-subtracted | activation factor at 20 µM | 200,000 compounds, 0.17% hits | AID 1016;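 active means activation factor of 2 or more at 20 µM, a signal rise over negative controls twice the positive control's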
hIAP inh = human IAP inhibition; inhibition, % at 10 µM; P09923; 330,000 compounds, 0.12% hits; purified IAP, CDP-Star luminescence, 30 min;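 active means inhibition reaching a set limit with compound at 10 µM in the primary screen, cut at about 35% in these data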;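 further: plate controls were DMSO wells with enzyme for no effect and no-enzyme buffer wells for full effect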
Target sequence (P09923 whole entry, looked up): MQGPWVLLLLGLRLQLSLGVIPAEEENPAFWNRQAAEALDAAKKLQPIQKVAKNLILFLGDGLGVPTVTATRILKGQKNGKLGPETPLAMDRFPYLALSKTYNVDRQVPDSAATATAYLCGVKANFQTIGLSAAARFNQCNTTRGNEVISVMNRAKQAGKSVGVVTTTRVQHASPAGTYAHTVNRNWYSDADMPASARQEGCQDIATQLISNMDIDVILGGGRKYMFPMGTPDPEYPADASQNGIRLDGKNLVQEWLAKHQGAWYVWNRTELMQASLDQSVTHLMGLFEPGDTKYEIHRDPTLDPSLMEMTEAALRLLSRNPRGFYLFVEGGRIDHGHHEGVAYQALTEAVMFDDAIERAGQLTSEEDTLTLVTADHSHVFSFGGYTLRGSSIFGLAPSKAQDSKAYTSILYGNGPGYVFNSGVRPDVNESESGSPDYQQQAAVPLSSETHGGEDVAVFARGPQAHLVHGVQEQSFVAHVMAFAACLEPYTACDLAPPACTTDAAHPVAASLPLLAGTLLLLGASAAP
hIAP activ = increases human intestinal alkaline phosphatase activity. AID 2524. 330,000 compounds, 0.16% hits. purified human IAP, CDP-Star luminescence, 30 min; hits give high values; 1 = vehicle-only enzyme, 0 = enzyme-free background. P09923. activation factor at 10 µM;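 active means activation factor of the enzyme at least 2-fold when tested at 20 µM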
mIAP act = mouse IAP activation | muIAP, CDP-Star luminescence, 30 min; hits give high values; 1 = vehicle-only enzyme signal, 0 = enzyme-free wells | 330,000 compounds, 0.24% hits | activation factor at 10 µM | AID 2805;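 active means activation factor of at least 2 at 20 µM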
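System: mouse IAP enzyme. Reagent: CDP-Star chemiluminescent phosphatase substrate. Benchmarks: DMSO wells, no-enzyme wells. Times: 30 min enzyme-substrate-compound incubation at room temperature. Detection: luminescence from enzymatic CDP-Star hydrolysis. Doses: test compounds delivered from DMSO solution.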
hIAP act conf = human IAP activation confirmation; shares compounds with hIAP activ; purified IAP, CDP-Star luminescence, 30 min; hits give low values; activation (%Activity, negative = activation), % at 8.3 µM; 880 compounds, 10% hits;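 active means at least twofold enzyme activation in any of six single-dose repeats, which the averaged readout prints as negative percent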
* hit, by the source's call; . = no result shown.

SMILES	mIAP block	bIAP inh	bIAP act	hIAP inh	hIAP activ	mIAP act	hIAP act conf
CN(C)c1ccc(-c2ccc3c(=O)c4ccccc4n(C)c3c2)cn1	-3	.	.	16	0.84	1	.
CCCCN1/C(=C/c2ccc3ccccc3[n+]2CC)Sc2ccccc21	8	40	0.6	18	0.82	0.92	.
CCOc1c(Br)cc(/C=C(\C#N)C(=O)NC2CC2)cc1OC	1	.	.	41*	0.59	0.99	5
CCC(=O)OCC(=O)Nc1cc([N+](=O)[O-])ccc1OC	-10	-6	1.1	10	0.9	1.1	.
CC(C)(C)OC(=O)NCCCC[C@H](NC(=O)c1nc[nH]c1C(=O)NCc1ccccc1)C(=O)OC(C)(C)C	-34	-17	1.2	-50	1.5	1.3	.
CCOC(=O)c1sc2nc(C)nc(SC(C)C(=O)N(C)c3ccccc3)c2c1C (centres undefined)	8	.	.	6	0.94	0.92	.
CC(C)(C)OC(=O)NCCCCCNC(=O)c1[nH]cnc1C(=O)Nc1ccon1	11	.	.	-105	2*	0.89	9
Cc1ccc(S(=O)(=O)N(CC(=O)Nc2ccccc2C(=O)O)c2ccccc2)cc1	5	-1	1	-8	1.1	0.95	.
Cc1ccc(N/C=C/C(=O)c2ccco2)c(O)c1	15	.	.	-116	2.2*	0.85	-35
COc1ccccc1CNc1ncc(-c2ccccc2)n1C	2	.	.	-31	1.3	0.97	.
CCOC(=O)c1ccc(Oc2cn[nH]c2-c2ccc(OCC(=O)NN)cc2O)cc1	6	.	.	-136	2.4*	0.94	4
COc1cc(C(=O)Nc2nc3ccccc3[nH]2)ccc1OC(F)F	0	.	.	-20	1.2	1	.
C=CCN1C=CC(=CC=C(C#N)C#N)C=C1	31	.	.	35*	0.65	0.69	-4
COC(=O)c1ccc(N2NC(=O)/C(=C/c3cc(OC)c(OC)c(OC)c3)C2=O)cc1	-2	.	.	1	0.99	1	.
COc1ccc(CNC(=O)CCS(=O)(=O)c2ccc3c(c2)NC(=O)CS3)cc1	1	.	.	-22	1.2	0.99	.
CN(C(=O)Cn1cccc1C1=NC(c2ccccc2)CO1)c1ccccc1 (centres undefined)	5	-4	1	38*	0.62	0.95	-55
CC(c1ccccc1)C(Cc1nc2ccccc2[nH]1)c1nc2ccccc2[nH]1 (centres undefined)	-71	-306	4.1*	-118	2.2*	1.7	6
O=C(CSc1ccccn1)Nc1ccccc1F	-11	14	0.9	-8	1.1	1.1	.
COc1ccc(C(=O)Nc2nc3nccc(-c4ccccc4)n3n2)cc1	3	2	1	-33	1.3	0.97	.
CC(=O)c1ccc(N(C(=O)c2ccco2)C(C(=O)NC2CCCC2)c2cccs2)cc1 (centres undefined)	6	.	.	3	0.97	0.94	.
CCN(CC)C(=O)Cc1cc(C(=O)O)c2ccccc2n1	-8	-7	1.1	-103	2*	1.1	0
Cc1ccc(O)c(-c2cc(C(=O)NCc3ccc4c(c3)OCO4)[nH]n2)c1	-31	6	0.9	-106	2.1*	1.3	20
O=[N+]([O-])c1cc([N+](=O)[O-])c(Oc2cc(Cl)cc(Cl)c2)cc1NN1CCCCC1	0	.	.	23	0.77	1	.
Cc1ccc(C(C)C)c(OCCNCc2ccccc2)c1	12	.	.	9	0.91	0.88	.
COc1ccc(C(=O)C2CCN(C(=O)Nc3ccccc3C)CC2)cc1	-7	.	.	-33	1.3	1.1	.
SMILES	mIAP block	bIAP inh	bIAP act	hIAP inh	hIAP activ	mIAP act	hIAP act conf
C/C(=N/NC(=O)c1cc(-c2ccc(Br)s2)[nH]n1)c1ccco1	5	-4	1	-114	2.1*	0.95	-3
CCn1c2ccccc2c2cc(/C=N/n3cn[nH]c3=S)ccc21	12	4	1	-13	1.1	0.88	.
C[C@H](CO)N1C[C@H](C)[C@@H](CN(C)C(=O)NC2CCCCC2)Oc2ccc(NC(=O)NC3CCCCC3)cc2C1=O	-93	.	.	4	0.96	1.9	.
O=C(CNC(=S)N(CCCN1CCOCC1)Cc1cccs1)NCCCN1CCOCC1	15	-10	1.1	5	0.95	0.85	.
Cc1ccc(NC(=O)c2nc[nH]c2C(=O)NCCCNC(=O)c2[nH]cnc2C(=O)Nc2ccc(C)cc2)cc1	-3	.	.	-35	1.4	1	.
COc1ccc(CN2CCC(n3nccc3NC(=O)CCc3ccccc3)CC2)c(C)c1C	-105	.	.	-131	2.3*	2.1*	8
O=C(NNc1ncnc2c1cnn2-c1cccc(Cl)c1)c1ccco1	-3	.	.	-236	3.4*	1	-42
O=S(=O)(c1ccc2ccccc2c1)n1cccn1	-3	.	.	41*	0.59	1	-3
COc1cccc(-c2nc(=S)c3c(n2CCCO)CCCC3)c1	-14	-3	1	-138	2.4*	1.1	1
S=c1[nH]nc(COc2ccccc2)n1/N=C/C=C/c1ccccc1	0	-4	1	7	0.93	0.99	.
CC(NC(=O)COC(=O)c1ccccc1F)C1CC2CCC1C2 (centres undefined)	3	.	.	14	0.86	0.97	.
COc1ccc(NC(=O)CN2C(=O)COc3ccc(S(=O)(=O)N4CCOCC4)cc32)cc1Cl	5	.	.	-6	1.1	0.95	.
COC(=O)CN1C(=O)C(O)(CC(=O)c2ccc(C)cc2)c2ccccc21 (centres undefined)	2	14	0.9	37*	0.63	0.98	46
Cc1ccc(NC(=S)NNC(=O)c2ccccc2O)c(C)c1	15	-52	1.5	-125	2.3*	0.85	-35
Cc1cccc(OCC(=O)Nc2cccc(O)c2)c1	-7	12	0.9	-117	2.2*	1.1	-25
CSCCC(NC(=O)c1ccccc1Br)C(=O)NNC(=O)c1csc(N2CCOCC2)n1 (centres undefined)	6	.	.	-110	2.1*	0.94	-6
CCOC(=O)c1c(-c2ccccc2)csc1NC(=O)COc1ccc2c(C)cc(=O)oc2c1	-8	7	0.9	44*	0.56	1.1	-19
NC1=NCC(O)=C1c1nc2ccccc2[nH]1	6	-66	1.7	-101	2*	0.94	-55
COc1ccccc1/C=C/C=N/n1c(-c2cc(C)[nH]n2)n[nH]c1=S	-1	0	1	-111	2.1*	1	11
Cc1ccc(NC(=O)[C@@H]2CCC(=O)N2C2OC(=O)c3ccccc32)cc1Cl (some centres undefined)	18	.	.	6	0.94	0.81	.
O=c1cc(-c2ccc(O)c(O)c2)oc2cc(O)cc(O)c12	34	.	.	58*	0.42	0.66	-2
COC(=O)c1ccccc1-c1c2ccc(=N)cc-2oc2cc(N)ccc12	-30	.	.	38*	0.62	1.3	35
COc1ccc(OC)c(NC(=O)c2cc(-c3cc(C)ccc3O)n[nH]2)c1	-2	.	.	-108	2.1*	1	-42*
Cc1cc(NS(=O)(=O)c2ccc(Nc3nc(-c4ccc(C)c(C)c4)cs3)cc2)no1	1	.	0.3	1	0.99	0.99	.
